# Publication PMC4681656 (Organic & biomolecular chemistry, 2016)
# Entries after “also recorded” stand apart in the source; their conditions may differ.
# Legend:
# [1] = test system: Par-4 secretion from mouse fibroblasts; assay type: cell-based; conditions: for fold induction at 0.5 µM: Mus musculus, Fibroblast, 24 h, read-out: Ratio of Par-4 Secretion by Arylquin Relative to Vehicle
# Procedure, shortened: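 Cells exposed to test compound for 24 h. Conditioned medium and lysates were analysed by quantitative Western blot for Par-4 and Col1A1, with Col1A1 used to normalise secreted Par-4. Experiments were run in triplicate; data are mean ± standard deviation of at least three experiments, with Student t test.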
# [2] = biological target: hERG potassium channel (Homo sapiens, UniProt Q12809); test: [3H]-dofetilide binding assay with hERG-HEK293 cell membranes
# Chain of hERG potassium channel (Q12809 whole entry, the tested form may be a part): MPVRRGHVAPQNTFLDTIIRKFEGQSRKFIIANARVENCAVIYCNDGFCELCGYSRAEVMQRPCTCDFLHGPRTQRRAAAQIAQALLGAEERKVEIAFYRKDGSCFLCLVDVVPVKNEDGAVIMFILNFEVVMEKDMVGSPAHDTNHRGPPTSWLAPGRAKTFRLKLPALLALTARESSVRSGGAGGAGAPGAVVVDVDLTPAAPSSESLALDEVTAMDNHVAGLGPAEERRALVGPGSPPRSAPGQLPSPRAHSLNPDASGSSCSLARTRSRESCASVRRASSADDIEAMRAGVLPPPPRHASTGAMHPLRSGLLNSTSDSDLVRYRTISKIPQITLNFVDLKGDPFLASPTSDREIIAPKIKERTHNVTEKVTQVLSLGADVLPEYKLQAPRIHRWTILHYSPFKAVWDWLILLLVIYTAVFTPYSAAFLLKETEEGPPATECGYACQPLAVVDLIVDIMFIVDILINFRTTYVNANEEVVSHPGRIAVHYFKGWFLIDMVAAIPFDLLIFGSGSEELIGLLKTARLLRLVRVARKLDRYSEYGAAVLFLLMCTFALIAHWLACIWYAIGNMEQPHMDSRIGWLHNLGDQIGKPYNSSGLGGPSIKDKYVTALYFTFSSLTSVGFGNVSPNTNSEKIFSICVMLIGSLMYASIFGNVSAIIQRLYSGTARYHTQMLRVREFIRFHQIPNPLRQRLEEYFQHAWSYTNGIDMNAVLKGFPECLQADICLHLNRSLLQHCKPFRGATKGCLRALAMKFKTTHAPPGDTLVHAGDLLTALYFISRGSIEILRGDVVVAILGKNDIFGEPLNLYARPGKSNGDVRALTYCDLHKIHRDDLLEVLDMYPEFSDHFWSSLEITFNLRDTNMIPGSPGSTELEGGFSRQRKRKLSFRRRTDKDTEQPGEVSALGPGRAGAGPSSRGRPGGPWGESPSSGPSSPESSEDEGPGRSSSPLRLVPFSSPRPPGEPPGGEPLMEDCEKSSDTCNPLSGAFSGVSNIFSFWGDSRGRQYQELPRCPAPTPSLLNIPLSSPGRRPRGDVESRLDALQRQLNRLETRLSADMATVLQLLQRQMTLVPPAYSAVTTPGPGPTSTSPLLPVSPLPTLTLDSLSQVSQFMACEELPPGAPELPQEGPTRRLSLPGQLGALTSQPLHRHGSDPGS
# [3] = biological target: vimentin rod domain (residues 99-411) (Homo sapiens, UniProt P08670); test: Vimentin-arylquin binding assay by intrinsic arylquin fluorescence; conditions: fluorescence titration
# Chain of vimentin rod domain (residues 99-411) (P08670 99-411): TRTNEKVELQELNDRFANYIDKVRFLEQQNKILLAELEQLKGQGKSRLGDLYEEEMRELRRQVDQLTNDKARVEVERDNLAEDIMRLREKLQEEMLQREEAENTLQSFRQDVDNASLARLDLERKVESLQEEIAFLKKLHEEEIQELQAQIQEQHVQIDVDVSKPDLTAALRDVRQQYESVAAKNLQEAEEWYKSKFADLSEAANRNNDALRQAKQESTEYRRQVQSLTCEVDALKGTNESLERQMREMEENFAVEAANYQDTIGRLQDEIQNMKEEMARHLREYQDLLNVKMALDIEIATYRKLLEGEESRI
Structure (SMILES),Par-4 secretion activity (in words) [1],fold induction at 0.5 µM [1],IC50 [2],other results
"CN(C)c1ccc2cc3c(nc(N)c4ccccc43)nc2c1 [compound 5, N^9,N^9-Dimethyldibenzo[b,f][1,8]naphthyridine-5,9-diamine]",inactive,,,
"Nc1nc2ccc(Cl)cc2cc1-c1ccccc1F [compound 16, 6-Chloro-3-(2-fluorophenyl)quinolin-2-amine]",equipotent to 1a,,,
"CN(C)c1ccc2cc(-c3ccccc3F)c(=S)[nH]c2c1 [compound 7, 7-(N,N-Dimethylamino)-3-(2-fluorophenyl)quinoline-2(1H)-thione]",,1.7,> 100 µM,
"CN(C)c1ccc2cc3c(nc2c1)[nH]c(=O)c1ccccc13 [compound 6, 9-(N,N-Dimethylamino)dibenzo[b,f][1,8]naphthyridin-5(6H)-one]",inactive,,,
"CN(C)c1ccc2cc(-c3c(F)cccc3Cl)c(N)nc2c1 [1n, 3-(2-Chloro-6-fluorophenyl)-N^7,N^7-dimethylquinoline-2,7-diamine]",,2.4,,
"CN(C)c1ccc2cc(-c3c(Cl)cccc3Cl)c(N)nc2c1 [1o, 3-(2,6-Dichlorophenyl)-N^7,N^7-dimethylquinoline-2,7-diamine]",,2.4,,
"CN(C)c1ccc2cc(-c3ccccc3F)c(N)nc2c1 [1a, 3-(2-Fluorophenyl)-N^7,N^7-dimethylquinoline-2,7-diamine]",,,,Stoichiometry at saturation [3]: 3-4 molecules per monomer of the rod domain
"CN(C)c1ccc2cc(-c3ccc(F)cc3)c(N)nc2c1 [1f, 3-(4-Fluorophenyl)-N^7,N^7-dimethylquinoline-2,7-diamine]",,,30.2 ± 10.3 µM,
"COc1ccccc1-c1cc2ccc(N(C)C)cc2nc1N [1r, 3-(2-Methoxyphenyl)-N^7,N^7-dimethylquinoline-2,7-diamine]",,1.7,,
"CN1CCN(c2nc3cc(N(C)C)ccc3cc2-c2ccccc2F)CC1 [compound 11, 3-(2-Fluorophenyl)-N,N-dimethyl-2-(4-methylpiperazin-1-yl)quinolin-7-amine]",high levels of Par-4 secretion,,,
"Nc1nc2ccccc2cc1-c1ccccc1F [compound 12, 3-(2-Fluorophenyl)quinolin-2-amine]",high levels of Par-4 secretion,2.8,14.6 ± 5.82 µM,
"CN(C)c1ccc2cc(-c3ccccc3F)c(N3CCOCC3)nc2c1 [compound 10, 3-(2-Fluorophenyl)-N,N-dimethyl-2-morpholinoquinolin-7-amine]",,1.8,23.3 ± 3.05 µM,
"CN(C)c1ccc2cc(-c3ccccc3F)c(=O)[nH]c2c1 [compound 2, 7-(N,N-Dimethylamino)-3-(2-fluorophenyl)quinolin-2(1H)-one]",,1.1,> 100 µM,
"Nc1nc2cccc(F)c2cc1-c1ccccc1F [compound 13, 5-Fluoro-3-(2-fluorophenyl)quinolin-2-amine]",equipotent to 1a,,,
"Nc1nc2cc(Cl)ccc2cc1-c1ccccc1F [compound 17, 7-Chloro-3-(2-fluorophenyl)quinolin-2-amine]",did not induce Par-4 secretion,,,Binding to vimentin rod domain (in words) ([3]; arylquin at 1 μM): did not bind the vimentin rod domain to a measurable extent; also recorded: fluorescence signal did not change in the titration
"CN(C)c1ccc2cc(-c3cccc(F)c3)c(N)nc2c1 [1d, 3-(3-Fluorophenyl)-N^7,N^7-dimethylquinoline-2,7-diamine]",,,1.59 ± 0.39 µM,
